Data set [1] deals with T1, Metabotropic glutamate receptor 5 (Rattus norvegicus, UniProt P31424). Briefly: Antagonist activity at rat mGluR5 expressed in human HEK-293 cells assessed as inhibition of glutamate-induced intracellular calcium mobilization. It counts as functional, cell-based, HEK293. For orientation: Calcium assays in cells follow changes in intracellular calcium, usually with a dye or a luminescent sensor.

Data set [2] concerns the target T1, Metabotropic glutamate receptor 5. Briefly: Displacement of [3H]methoxy-PEPY from rat mGluR5 expressed in human HEK-293 cells by liquid scintillation counting. The data set is classed as cell-based, HEK293. An outline of the steps:
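Membranes from stable rat mGluR5-HEK293A cells (10 µg/well) incubated with 2 nM [3H]methoxy-PEPY in 50 mM Tris/0.9% NaCl, pH 7.4, with or without compound, 1 h at room temperature with shaking. Filtered on GF/B, washed three times, counted by liquid scintillation. Ki derived from fitted IC50; three experiments in duplicate.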

In data set [3] the test system is Rattus norvegicus. As to the kind of experiment: Analgesic activity in ip dosed rat post-operative pain model. The data set is classed as functional.
Data set [4] can be described thus: Octanol-phosphate buffer partition coefficient, log D of the compound at pH 7.4. It counts as physicochemical. An outline of the steps:
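Log D measured as partition of the [123I]-labelled compound between octanol and phosphate buffer pH 7.4.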

T1 sequence (P31424 whole entry): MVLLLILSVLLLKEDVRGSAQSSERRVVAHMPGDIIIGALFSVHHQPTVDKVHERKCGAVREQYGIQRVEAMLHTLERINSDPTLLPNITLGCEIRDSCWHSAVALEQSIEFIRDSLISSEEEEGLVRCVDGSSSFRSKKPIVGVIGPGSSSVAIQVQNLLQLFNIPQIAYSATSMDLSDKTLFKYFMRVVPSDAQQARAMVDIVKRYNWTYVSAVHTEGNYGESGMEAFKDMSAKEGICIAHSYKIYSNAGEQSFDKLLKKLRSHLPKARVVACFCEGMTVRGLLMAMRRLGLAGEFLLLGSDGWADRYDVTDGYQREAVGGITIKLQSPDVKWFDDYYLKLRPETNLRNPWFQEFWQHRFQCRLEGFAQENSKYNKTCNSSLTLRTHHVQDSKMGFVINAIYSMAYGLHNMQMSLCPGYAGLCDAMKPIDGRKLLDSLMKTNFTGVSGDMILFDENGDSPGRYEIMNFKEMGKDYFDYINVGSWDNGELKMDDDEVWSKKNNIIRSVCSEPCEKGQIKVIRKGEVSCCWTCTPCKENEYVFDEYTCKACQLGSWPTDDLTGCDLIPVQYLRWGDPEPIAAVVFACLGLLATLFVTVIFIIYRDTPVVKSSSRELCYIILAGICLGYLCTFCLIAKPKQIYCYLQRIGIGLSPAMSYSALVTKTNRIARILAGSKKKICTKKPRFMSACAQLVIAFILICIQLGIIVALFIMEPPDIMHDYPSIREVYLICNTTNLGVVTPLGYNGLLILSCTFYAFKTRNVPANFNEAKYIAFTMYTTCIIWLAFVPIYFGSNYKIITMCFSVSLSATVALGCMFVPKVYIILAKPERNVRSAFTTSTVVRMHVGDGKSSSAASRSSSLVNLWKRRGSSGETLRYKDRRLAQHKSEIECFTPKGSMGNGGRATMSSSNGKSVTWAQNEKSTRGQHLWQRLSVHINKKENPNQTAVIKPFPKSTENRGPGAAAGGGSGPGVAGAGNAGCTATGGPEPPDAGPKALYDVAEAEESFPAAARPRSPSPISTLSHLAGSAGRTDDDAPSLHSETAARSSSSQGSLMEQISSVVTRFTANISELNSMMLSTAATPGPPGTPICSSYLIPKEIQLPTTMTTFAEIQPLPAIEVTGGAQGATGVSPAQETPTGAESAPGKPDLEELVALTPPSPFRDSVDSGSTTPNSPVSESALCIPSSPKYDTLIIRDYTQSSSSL

For the compound `Cc1cccc(C#Cc2cc(Cl)cc(C#N)c2)n1`, the IC50 in data set [1] was 1.22 nM.
For the compound `Cc1cccc(C#Cc2cc(Br)cc([N+](=O)[O-])c2)n1`, in data set [1], the IC50 amounted to 0.63 nM.
On the same count and under the same terms, then `O=[N+]([O-])c1cc(I)cc(C#Cc2ccccn2)c1`, with 2.09 nM.
In the case of `Cc1nc(C#Cc2cc(Br)cc(C#N)c2)cs1`, in data set [2], the Ki came to 0.106 nM. For the same compound, the IC50 in data set [1] was found to be 1.06 nM.
In the same order, the values of `Cc1nc(C#Cc2cc(Cl)cc(C#N)c2)cs1` are 0.127 nM and 1.61 nM.
As for `Cc1nc(C#Cc2cc(C#N)cc([N+](=O)[O-])c2)cs1`, the Ki in data set [2] is 0.36 nM. The IC50 in data set [1] was 2.63 nM.
For the compound `Cc1cccc(C#Cc2cc(I)cc(C#N)c2)n1`, the IC50 in data set [1] is 0.71 nM.
`N#Cc1cc(I)cc(C#Cc2ccccn2)c1`: the IC50 in data set [1] was found to be 0.66 nM.
In turn, `Cc1cccc(C#Cc2ccccc2)n1` had a 50% effective dose (ED50) in data set [3] of 15 mg/kg.
In the case of `Cc1ccc(C#Cc2cc(C#N)cc([N+](=O)[O-])c2)nc1`, the IC50 in data set [1] stood at 2.64 nM.
On to `Cc1nc(C#Cc2cc(I)cc(C#N)c2)cs1`, for which, in data set [2], the affinity, expressed as Ki, was 2.14 nM. Further, the IC50 in data set [1] was found to be 1.05 nM.
Consider `Cc1cccc(C#Cc2cc(F)cc(C#N)c2)n1`, for which, in data set [1], the IC50 was determined as 1.22 nM.
Still for that read-out and setting: then `N#Cc1cc(Cl)cc(C#Cc2ccccn2)c1`, with 1.03 nM; and `N#Cc1cc(C#Cc2ccccn2)cc([N+](=O)[O-])c1`, with 1.32 nM.
`Cc1nc(C#Cc2cc(F)cc(Br)c2)cs1` registered a Ki in data set [2] of 1.06 nM. Further, the IC50 in data set [1] was determined as 1.11 nM.
In the same order, the values of `Cc1nc(C#Cc2cc(Br)cc(Br)c2)cs1` are 0.69 nM and 1.45 nM.
In the case of `Cc1ccc(C#Cc2cc(Br)cc(C#N)c2)nc1`, in data set [1], the IC50 came out at 1.02 nM.
Regarding `Cc1ccc(C#Cc2cc(Br)cc([N+](=O)[O-])c2)nc1`, the IC50 in data set [1] came to 7.36 nM.
`Cc1cccc(C#Cc2cc([123I])cc(C#N)c2)n1` gave a pH-dependent lipophilicity (logD) in data set [4] of 2.3.
Turning to `Cc1nc(C#Cc2cc(I)cc([N+](=O)[O-])c2)cs1`, the Ki in data set [2] is 1.84 nM. Further, the IC50 in data set [1] is 1.75 nM.
The corresponding values for `Cc1nc(C#Cc2cc(Br)cc([N+](=O)[O-])c2)cs1` are 0.93 nM and 0.73 nM.
In the same order, the values of `Cc1nc(C#Cc2cc(F)cc([N+](=O)[O-])c2)cs1` are 0.3 nM and 0.61 nM.
`Cc1ccc(C#Cc2cc(F)cc(C#N)c2)nc1`: in data set [1], the half-maximal inhibitory concentration (IC50) was 0.32 nM.
On the same count and under the same terms, under `O=[N+]([O-])c1cc(Br)cc(C#Cc2ccccn2)c1` stands 0.39 nM; under `Cc1cccc(C#Cc2cc(C#N)cc([N+](=O)[O-])c2)n1`, 3.68 nM.
As for `Cc1nc(C#Cc2cc(F)cc(C#N)c2)cs1`, the Ki in data set [2] stood at 0.36 nM. Further, the IC50 in data set [1] stood at 1.89 nM.
For the compound `O=[N+]([O-])c1cc(F)cc(C#Cc2ccccn2)c1`, the IC50 in data set [1] came out at 0.66 nM.
The same measure, in the same setting: then `Cc1ccc(C#Cc2cc(Cl)cc(C#N)c2)nc1`, with 1.22 nM.

A word on the IC50: it is the concentration that gives 50% inhibition. What is called Ki is the dissociation constant of the complex between target and ligand, obtained from inhibition or displacement. As usually defined, the ED50 is the dose that gives a 50% effect, or the effect in half of the subjects. High values mean weaker potency, low ones greater potency. As a reminder, the logD is the decadic logarithm of the distribution of all forms, ionised or not, between an organic phase and buffer at a given pH. The low end stands for a more hydrophilic compound, the high end for a more lipophilic compound.

These data come from ChEMBL document CHEMBL1781909, “Potent mGluR5 antagonists: pyridyl and thiazolyl-ethynyl-3,5-disubstituted-phenyl series” (Bioorg Med Chem Lett, 2011).
